Converted amounts (≈) assume the structure as drawn.
Key:
HUVEC [1] = assay: Antiinflammatory activity in HUVEC assessed as inhibition of TNF-alpha-induced cell surface ICAM1 expression at 60 ug/ml preincubated before TNFalpha challenge measured after 16 hrs by ELISA; type: functional; details: Homo sapiens
In short: (§1)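 Primary umbilical-cord HUVEC in M-199 with 15% FCS were grown confluent on gelatinized plates. They were pretreated with compound in DMSO, then given TNF-α for 16 h. Cells were fixed in 1% glutaraldehyde (30 min, 4 °C) and blocked in 3% defatted milk (3 h, 37 °C). Detection used anti-ICAM-1 mAb overnight at 4 °C, then peroxidase secondary (3 h, 37 °C). Substrate was o-phenylenediamine in citrate pH 4.5, stopped with 2 N H2SO4, read at A490.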

[2] = Cytotoxicity against HUVEC assessed as cell viability at 60 ug/mL after 24 hrs by MTT assay; type: cell-based; details: human, HUVEC cells; read-out: Activity
In short: (§2)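 Primary HUVEC were exposed for 24 h to compound or vehicle (DMSO alone, 0.25%). Medium was replaced with MTT for the final 4 h. Formazan was then dissolved in DMSO and read at 570 nm. Viability was also checked by trypan blue exclusion.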

HUVEC [3] = assay: Cytotoxicity against HUVEC assessed as cell viability at 6.25 to 200 ug/mL after 24 hrs by MTT assay; type: cell-based; details: human; in short: as §2
HUVEC [4] = assay: Antiinflammatory activity in HUVEC assessed as inhibition of TNF-alpha-induced cell surface ICAM1 expression preincubated before TNFalpha challenge measured after 16 hrs by ELISA; type: functional, cell-based; details: Homo sapiens; in short: as §1
HUVEC [5] = assay: Cytotoxicity against HUVEC after 24 hrs by MTT assay; type: cell-based; details: human
In short: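 Primary endothelial cells isolated from human umbilical cord, grown in M-199 with 15% fetal calf serum, L-glutamine, penicillin, streptomycin, amphotericin and endothelial-cell growth factor, and used after three passages. Cells exposed to vehicle (DMSO 0.25%) or a range of compound concentrations for 24 h. MTT added for the last 4 h, formazan dissolved in DMSO, absorbance read at 570 nm. Trypan blue exclusion also done.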

HUVEC [6] = assay: Antiinflammatory activity in HUVEC assessed as inhibition of TNF-alpha-induced cell surface ICAM1 expression at 271.4 uM/ml preincubated before TNFalpha challenge measured after 16 hrs by ELISA; type: functional; details: Homo sapiens; in short: as §1
HUVEC [7] = assay: Antiinflammatory activity in HUVEC assessed as inhibition of TNF-alpha-induced cell surface ICAM1 expression at 50 uM/ml preincubated before TNFalpha challenge measured after 16 hrs by ELISA; type: functional; details: Homo sapiens

With CC1=NN(c2ccccc2)C(=O)C1C(=O)c1ccccc1 (stereo not drawn) the inhibition at 60 µg/mL (HUVEC [1]) was 75%, the viability at 24 h, 60 ug/mL [2] was 95.8% and the Activity (HUVEC [3]) was “Non-toxic”. The IC50 (HUVEC [4]) was 36.3 µg/mL (≈ 130 µM), the MTD (HUVEC [5]) was 271.4 uM/ml and the inhibition at 271.4 µM (HUVEC [6]) was 62%.
CC(=O)C1C(=O)N(c2ccccc2)N=C1c1ccccc1 (stereo not drawn) showed an inhibition at 60 µg/mL (HUVEC [1]) of 20% and a viability at 24 h, 60 ug/mL [2] of 97.9%.
In the case of Cc1[nH]n(-c2ccccc2)c(=O)c1C(=O)CC(C)(C)C, the inhibition at 60 µg/mL (HUVEC [1]) is reported as 35% and the viability at 24 h, 60 ug/mL [2] is reported as 97.1%.
For CC1=NN(c2ccccc2)C(=O)C1C(=O)C(C)(C)C (stereo not drawn), the inhibition at 60 µg/mL (HUVEC [1]) was 60% and the viability at 24 h, 60 ug/mL [2] was 96.1%.
CC1=NN(c2ccccc2)C(=O)C1C(=O)c1ccco1 (stereo not drawn) showed an inhibition at 60 µg/mL (HUVEC [1]) of 55% and a viability at 24 h, 60 ug/mL [2] of 96.2%.
Compound CC1=NN(c2ccccc2)C(=O)C1C(=O)CCC1CCCC1 (stereo not drawn) has an inhibition at 60 µg/mL (HUVEC [1]) of 35% and a viability at 24 h, 60 ug/mL [2] of 98.6%.
In the case of COc1cc(/C=C/C(=O)CC(=O)/C=C/c2ccc(O)c(OC)c2)ccc1O [CURCUMIN], the MTD (HUVEC [5]) is reported as 50 uM/ml and the inhibition at 50 µM (HUVEC [7]) is reported as 90%.
